Bioassay records deposited in PubChem BioAssay by The Scripps Research Institute Molecular Screening Center.
Only some compounds are listed: those with a hit (about 1.9% of all), similar ones and a draw of the others.
TDP2 absorb = blocks human TDP2 phosphodiesterase activity; inhibition, % at 12.8 µM; O95551; AID 720702; 0.34% of 370,000 active; recombinant TDP2, T5PNP hydrolysis, p-nitrophenol absorbance 415 nm;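 active means inhibition above the mean of all tested compounds plus 3 SD, set per campaign, cut at about 25% in these data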;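 further: 0% = DMSO with enzyme and 100% = buffer with substrate but no TDP2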
Target sequence (O95551 whole entry, looked up): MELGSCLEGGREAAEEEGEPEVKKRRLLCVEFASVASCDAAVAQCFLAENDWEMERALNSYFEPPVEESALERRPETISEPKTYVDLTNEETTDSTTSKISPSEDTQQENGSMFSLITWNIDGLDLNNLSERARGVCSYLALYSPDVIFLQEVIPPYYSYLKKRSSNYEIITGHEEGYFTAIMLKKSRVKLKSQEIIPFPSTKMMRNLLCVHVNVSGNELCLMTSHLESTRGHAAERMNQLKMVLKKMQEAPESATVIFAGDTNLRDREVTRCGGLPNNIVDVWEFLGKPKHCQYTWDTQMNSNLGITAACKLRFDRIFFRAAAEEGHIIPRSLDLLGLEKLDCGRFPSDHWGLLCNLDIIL
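Assay system: Recombinant human TDP2 | Quantity: 120 nM TDP2 per well | Incubation: 2 h at 37 °C | Signal: Epi absorbance | Evaluation: Percent inhibition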
UHRF1 MBD2 ctr = blocks human UHRF1 binding to methylated DNA; Q96T88; UHRF1 binding to methylated oligo, TR-FRET; inhibition, % at 4.4 µM; 0.75% of 370,000 active; AID 687016; in the data active means inhibition above about 21%;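 further: UHRF1 SRA domain binding a hemimethylated CpG hairpin DNA probe; 0% = median of test compound wells and 100% = reference inhibitor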
LEDGF integ inh = blocks HIV-1 LEDGF/p75-dependent DNA integration; TR-FRET IN-LEDGF/p75 DNA integration, Eu/Cy5; inhibition, % at 3.7 µM; AID 743269; 0.64% of 370,000 active;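 active means inhibition above the screen-wide mean plus 3 SD, cut at about 13% in these data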;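 further: signal is the Cy5 over europium emission ratio at 671 and 618 nm; 0% = plate median of compound wells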
MBD2 DNA inh = blocks human MBD2 binding to methylated DNA. inhibition, % at 4.4 µM. 0.31% of 370,000 active. TR-FRET, MBD2 binding to methylated oligonucleotide. Q9UBB5; in the data active means inhibition above about 13%
Rin1 Abl inh = human Rin1-Abl interaction inhibition; P00519+Q13671; TR-FRET Rin1/Abl binding, biochemical; inhibition, % at 7.35 µM; 0.4% of 360,000 active; in the data active means inhibition above about 5%, passing the limit was not always enough
IN multimer up = HIV-1 integrase multimerization activation, counter-screen; shares compounds with LEDGF integ inh; 17% of 2,000 active; AID 1053131; activation, % at 7.7 µM; TR-FRET HIV-1 integrase multimerization, biochemical; in the data active means activation above about 8.9%
TRFRET interf = TR-FRET optical interference, LEDGF/p75 integration counter-screen; inhibition, % at 7.7 µM; shares compounds with LEDGF integ inh; 2,000 tested, under 10 active; AID 1053135; TR-FRET optical interference counterscreen, HIV-1 IN multimerization;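 active means inhibition above the mean over all tested compounds plus 3 SD, which no compound reached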;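 further: 0% = integrase with antibodies and DMSO and 100% = antibodies without integrase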
IN-LEDGF confirm = confirmation of HIV-1 LEDGF/p75-dependent integration inhibitors | shares compounds with LEDGF integ inh | TR-FRET LEDGF/p75-dependent HIV-1 integration, biochemical | inhibition, % at 3.7 µM | 36% of 2,000 active; in the data active means inhibition above about 14%
* hit, by the source's call; . = not tested or not shown.

SMILES	TDP2 absorb	UHRF1 MBD2 ctr	LEDGF integ inh	MBD2 DNA inh	Rin1 Abl inh	IN multimer up	TRFRET interf	IN-LEDGF confirm
Nc1cc(Cl)ccc1Oc1ccccc1	-7	-2	36*	3	-1	0	0	5
Cc1cccc(-c2noc(CNC(=O)Nc3ccc(F)cc3)n2)c1	8	2	1	3	4	.	.	.
CC(=O)Nc1ccc(CN2C(=O)C(CCc3ccccc3)ON=C2c2cnccn2)cc1 (configuration not stated)	0	1	-4	0	-1	.	.	.
C=CCn1c(C)cc(-c2csc(NC(=O)C3=COCCO3)n2)c1C	13	0	51*	-2	0	2	-7	3
N=C1S/C(=C\c2ccco2)C(=O)N1c1nccs1	13	-1	3	0	-1	.	.	.
CCc1nc(SCC(=O)N2CCc3ccccc32)c2oc3ccccc3c2n1	9	0	14*	-5	-2	0	-3	-1
CCOC(=O)c1ccc(N2C(=O)c3n[nH]c(-c4ccco4)c3C2c2cccc([N+](=O)[O-])c2)cc1 (configuration not stated)	-13	-2	16*	-5	-3	-1	6	10
CN1CCN(c2cccc3c2S(=O)(=O)N[C@@H](Cc2ccccc2)CO3)CC1	3	0	3	3	.	.	.	.
COc1ccc2c3c([nH]c2c1)C1=NCC[C@]12c1ccccc1N=CN2CC3	6	-3	-1	-7	.	.	.	.
S=C(Nc1ccc(Cl)c(Cl)c1)Nc1nnc(-c2ccncc2)s1	-17	5	7	10	.	.	.	.
COc1ccc(OCc2nnc(SCC(=O)NC3CCCCC3)o2)cc1	12	1	1	-3	1	.	.	.
Oc1ccc(NCc2ccccc2OCc2ccccc2)cc1	12	-2	14*	-10	3	15*	-54	24*
O=C1S/C(=C\C=C\c2ccco2)C(=O)N1c1ccc(O)cc1	7	10	31*	4	-2	17*	-60	28*
CC(C)C[C@H](NC(=O)N1CCn2c1nc1ccccc12)C(=O)NCc1ccccc1	-14	0	1	-2	1	.	.	.
COc1cccc(C2NC(=S)NC(C)=C2C(C)=O)c1 (configuration not stated)	-2	2	3	1	.	.	.	.
CCOc1ccc(C(=O)NCC(=O)OCc2c(C)noc2C)cc1	8	-1	1	-1	1	.	.	.
Cc1cc(C)c(-c2csc(NC(=O)C3=COCCO3)n2)cc1C	-1	0	5	0	3	.	.	.
COC(=O)c1cn(C(=O)c2cc(OC)cc(OC)c2)c2ccccc12	-1	5	-4	1	1	.	.	.
Brc1ccc(-c2nn3c(-c4ccco4)nnc3s2)o1	-6	22*	15*	6	-63	9.3*	-47	30*
O=C(O)c1nn(-c2cccc(Cl)c2)c(=O)cc1O	11	1	17*	0	0	0	-2	-2
Cc1nonc1N1CCN(Cc2cn[nH]c2-c2ccc3c(c2)OCO3)CC1	-9	1	53*	3	1	0	2	0
Cc1ccccc1N1CCN(C2=Nc3ccccc3Sc3ccccc32)CC1	-7	-1	0	3	.	.	.	.
c1ccc(Cn2c(SCc3cn4cccnc4n3)nnc2-c2ccco2)cc1	15	-1	1	-1	-1	.	.	.
Cc1oc(CC(C)C)cc1C(=O)Nc1ccc(C(=O)O)cc1	-9	2	16*	2	-1	1	-5	-7
O=C(C(=O)N1CCC(CNC(=O)C2COc3ccccc3O2)CC1)c1cccs1 (configuration not stated)	9	0	21*	-1	.	5	-24	-1
SMILES	TDP2 absorb	UHRF1 MBD2 ctr	LEDGF integ inh	MBD2 DNA inh	Rin1 Abl inh	IN multimer up	TRFRET interf	IN-LEDGF confirm
C/C=C\C(=O)Nc1cccc(C2=NOC3(C2)C[C@@H](C(N)=O)N(C(=O)C2(C)CC2)C3)c1 (some centres not stated)	-2	4	2	3	-4	.	.	.
CC(=O)N1CCN(c2ccc(NCc3ccc4c(c3)OCO4)cc2)CC1	21	-3	13	-6	-5	.	.	.
CCOc1cccc(=O)c2c(C)n(C)c(C)c12	10	4	14*	-3	-1	4	-13	0
COc1ccccc1CNc1ccc2c(c1)OC[C@H](CC(C)C)NS2(=O)=O	-1	-4	20*	3	.	3	-10	-4
COCCn1c(C)cc(C(=O)CSc2nnc3ccccn23)c1C	13	3	15*	2	1	-2	10	33*
C=CCN1C=C2C(=O)C(C)(OC(=O)c3cnc4ccccc4n3)C(=O)C=C2C=C1/C=C/COC (configuration not stated)	-4	5	25*	-1	-3	2	-10	40*
COc1c(O)cc2oc(-c3ccc(O)cc3)cc(=O)c2c1O	4	-6	-3	-1	-3	.	.	.
COc1ccccc1Nc1nc(N)nc(CN2CCC(C)CC2)n1	5	2	0	3	2	.	.	.
O=C(NCc1cccs1)c1ccc2sc([C@@H]3O[C@H](CO)[C@H](O)[C@H](O)[C@H]3O)nc2c1	-7	1	33*	-3	4	-1	3	-10
Cc1ccc(C)c(NC(=O)c2cccc3c2-c2ccccc2C3=O)c1	11	-1	-10	2	.	.	.	.
CC(C)(C)Cc1c(-c2ccc(Cl)cc2)nc2ccc(Cl)cn12	-9	15	2	5	-2	.	.	.
COC(=O)c1ccc2nc(-c3ccc(C)cc3)c(Cc3ccccc3)n2c1	1	10	14*	3	.	9	-28	-2
O=C(Cn1cnc2cc([N+](=O)[O-])ccc2c1=O)NC1CCS(=O)(=O)C1 (configuration not stated)	9	1	20*	3	0	1	-3	0
COc1ccc([C@@]23CCN=C2c2[nH]c4ccccc4c2CCN3)c(N)c1	-4	0	-5	2	.	.	.	.
